Only a selection was taken, and hits are over-represented in it overall.
Dynein transport: blocks dynein driven cargo transport along microtubules; 3617.4 mouse cells, GR-EGFP nuclear translocation imaging; test concentration mostly 20 µM; stimulated with dexamethasone, 1 µM; stronger effect = lower value; z-score, hits read low; 220,000 compounds, 0.47% hits; AID 1381;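 active = plate z-score of nuclear minus cytoplasmic receptor signal below a set negative limit, without overly bright fluorescence or cell loss, cut at about -3.5 in these data, passing the limit was not always enough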;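 also: z-score of nuclear minus cytoplasmic ring GR-EGFP intensity difference per well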
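Buffer or medium: Induction medium lacking tetracycline, stripped serum | Also added: Dexamethasone agonist, 1.0 µM final, for 30 min | Timing: 48 h induction, 1 h compound, 30 min dex at 37 °C | Detection: Formaldehyde fixation, Hoechst nuclear stain, 10x automated fluorescence imaging | Measure: Nuclear versus cytoplasmic GR-EGFP signal, averaged per well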
UPR CHOP act: apoptotic UPR (CHOP) activation; CHO-CHOP luciferase reporter, luminescence; percent of tunicamycin response over DMSO baseline; activation, % at 10 µM; 330,000 compounds, 0.34% hits;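 active = at 10 µM dose, activation of 40% or more, normalized to positive control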;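 also: 100% = tunicamycin at 10 µg/mL and 0% = DMSO alone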
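Test system: CHO-CHOP cells, stable luciferase reporter of PERK-eIF2a-CHOP signalling | Quantity: 500 CHO-CHOP cells per well | Buffer or medium: F12 plus 10% serum | Compound dosing: 10 µM single point, 0.5% DMSO | Schedule: 6 h compound treatment, 37 °C | Signal: Luciferase luminescence | Control set: Tunicamycin high control, DMSO low control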
Lmaj promast: reduces viability of Leishmania major promastigotes; resazurin fluorescence viability; inhibition, % at 10 µM; 200,000 compounds, 9% hits; AID 1063; in the data active = inhibition above about 50%;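 also: promastigotes grown with compound for 44 hours at 28 °C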
UPR XBP1 act: adaptive UPR (XBP1) activation; CHO-XBP1 luciferase reporter, IRE1-XBP1 UPR activation, luminescence; percent of tunicamycin response, DMSO as zero; activation, % at 20 µM; 330,000 compounds, 0.33% hits; AID 463104;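 active = versus positive control, 20 µM dose yields 30% or more activation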;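 also: 100% = tunicamycin at 10 µg/mL and 0% = DMSO only wells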
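Material – CHO cell line with stable XBP1 luciferase reporter · Buffer or medium – F12 plus 10% FBS · Compound – single point, 20 µM final compound, 1% DMSO · Schedule – 16-18 h cell attachment at 37 °C, then 6 h compound exposure · Signal – Steady-Glo luminescence read · Benchmarks – high control tunicamycin 10 µg/mL final, low control DMSO vehicle only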
T cruzi repl: blocks replication of Trypanosoma cruzi; T. cruzi beta-gal in NIH3T3, luminescence, 90 h; inhibition, % (concentration not given with the values); 300,000 compounds, 1.4% hits;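 active = mean inhibition across valid replicates above about 55%, limit read from the data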;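 also: signal also drops with host cell toxicity which is not excluded here; 0% = plate median of DMSO wells and 100% = zero luminescence signal; higher percent means less beta-gal luminescence so fewer parasites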
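Read-out: Parasite load inhibition, % | Test system: Mouse NIH/3T3 fibroblasts infected with β-gal-expressing T. cruzi Tulahuen C4 | Amount: 5,000 cells/well | Medium: DMEM, 2% fetal bovine serum | Signal: GalScreen β-gal luminescence, detergent lysis, 60 min | Timing: 3 h attach, ≥90 h co-culture | Also added: Tulahuen C4 trypomastigotes, 5000/well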
CHOP inhibitor: inhibitors of CHOP induction in ER stress response; CHO-K1 CHOP-promoter luciferase, tunicamycin-induced, 15-18 h; inhibition, % at 10 µM; 220,000 compounds, 3.8% hits; AID 2732;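 active = compounds that reduced the stress-induced luciferase reporter signal by more than about 70% of percent inhibition, limit read from the data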;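 also: 0% = tunicamycin plus vehicle and 100% = wells without tunicamycin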
* marks the source's active call; other numbers are inactive results; nt = no result shown.

SMILES	Dynein transport	UPR CHOP act	Lmaj promast	UPR XBP1 act	T cruzi repl	CHOP inhibitor
CN(C)CCN(Cc1ccc(Cl)cc1)c1ccccn1	1.8	2	99*	-6	6	4
O=C1NC(Cc2ccccc2)c2nc3ccc(Br)cc3c(=O)n2-c2cc(Cl)ccc21 (stereo unspecified)	nt	1	nt	3	nt	nt
CN(C(=O)CSc1cc(Cl)ccc1Cl)C1CCS(=O)(=O)C1 (stereo unspecified)	nt	0	nt	-1	nt	nt
CS(=O)(=O)Cc1ccc(C(=O)N(CCc2ccccc2)Cc2ccccc2)cc1	nt	1	nt	-3	10	nt
CCOC(=O)/C=C/C(=O)OCC(=O)NCc1ccccc1	-2.5	-1	55*	0	-23	23
CCOC(=O)C1(Cc2ccccc2)CCCN(C2CCN(C(C)=O)CC2)C1 (stereo unspecified)	0.72	-1	79*	-1	5	2
CC(C)C(=O)N1CCN(c2ccccc2NC(=O)c2ccc([N+](=O)[O-])o2)CC1	nt	0	nt	-3	56*	nt
CCCCNC(=O)CSc1nc2ccccc2c(=O)n1C1CCCC1	-0.23	-3	95*	0	21	32
CCOC(=O)[C@@H]1[C@H]2COc3cc(OC)ccc3[C@@H]2N2C(=O)N(c3ccccc3)C(=O)[C@@]12C	nt	1	nt	3	nt	nt
CCOc1ccc2nc(C)cc(Nc3ccc4c(c3)OCCO4)c2c1	-0.061	0	101*	-1	50	-61
Fc1ccc2nc(Nc3nc4c(F)cccc4s3)sc2c1	-1.3	7	1	6	-5	66
Cc1c(Cl)c([N+](=O)[O-])nn1Cc1ccc(C(=O)N/N=C\c2cccc(Br)c2)o1	-0.39	7	55*	-2	28	14
O=c1ccc(-c2ccccc2)nn1Cc1ccc(F)cc1Cl	nt	0	nt	-1	1	nt
Cc1cccc(C)c1NC(=S)N1CCCN(Cc2ccc(F)cc2)C1	-0.96	-1	73*	0	35	3
Cc1ccc(-c2ccccc2[C@@H]2C[C@H]3CN(C)C(=O)[C@]34CCCN24)o1	-0.76	0	2	-2	5	14
Cc1ccc2c(c1)nnn2C1CCN(CC(=O)Nc2ccccc2N2CCOCC2)CC1	1.7	-1	59*	0	4	42
COCC1CCCN(C(=O)c2cc(COc3ccc4ncccc4c3)on2)C1 (stereo unspecified)	nt	2	nt	-5	-62	nt
CCN(CC)CCNCc1cc(Cl)ccc1OCc1ccccc1F	0.94	1	99*	-1	-11	13
COc1ccc(S(=O)(=O)N(C)C[C@H]2Oc3c(NC(=O)NC(C)C)cccc3C(=O)N([C@H](C)CO)C[C@@H]2C)cc1	nt	0	nt	-1	nt	nt
COc1cccc(CNS(=O)(=O)c2c(C)[nH]c(C)c2C(=O)N2CCCCC2)c1	nt	-2	nt	-3	11	nt
O=C(NC1=NCCS1)c1cccc(NC(=O)c2ccco2)c1	0.67	0	99*	-1	-1	27
O=C(COC(=O)c1ccccc1Cl)NC(=O)NCc1ccccc1	0.69	-2	83*	-1	9	29
Cc1nn(-c2ccccc2)c(N2CCCC2)c1/C=N/NC(=O)c1cc(-c2ccccn2)nc2ccccc12	-0.36	-1	6	1	4	25
CCN(CC)c1ccc(N=Cc2cc(Br)ccc2O)cc1	-0.7	2	9	1	61*	11
O=C(O)c1sc2ncccc2c1OCc1ccccc1	0.5	-5	-6	1	6	-1
SMILES	Dynein transport	UPR CHOP act	Lmaj promast	UPR XBP1 act	T cruzi repl	CHOP inhibitor
CCOc1ccccc1/C=N/Nc1ccccc1[N+](=O)[O-]	1.6	5	2	8	20	34
COc1ccc(N2C(=O)c3ccc(C(=O)Nc4ccc(NC(C)=O)cc4)cc3C2=O)cc1	nt	-2	nt	1	-15	nt
O=C(Nc1ccccc1)C1=C[C@@H](c2ccc(C(F)(F)F)cc2)C[C@@H](OCc2ccc(CO)cc2)O1	0.26	2	65*	-3	43	-18
CCOc1ccc(NC(=O)N2CCC(NC(=O)C(Cc3ccccc3OC)NC(C)=O)CC2)cc1 (stereo unspecified)	nt	-1	nt	7	-18	nt
Cc1ccc(C)c(-c2[nH]ncc2CN2CCCC(CO)(Cc3ccccc3C)C2)c1 (stereo unspecified)	-0.85	1	73*	3	33	35
COc1cccc(Cn2cccc(NC(=O)NC3CCCCC3)c2=O)c1	-0.65	1	99*	-3	-7	8
O=C(CSc1nc(CCC2CCCC2)nc2ccccc12)NCc1ccc2c(c1)OCO2	-0.084	0	0	3	22	95*
Cc1ccc(NC(=O)COC(=O)c2csc3c2CCC(C)C3)cc1S(=O)(=O)N1CCCCC1 (stereo unspecified)	0.79	3	2	-3	-17	28
COc1cc(C(=S)N2CCCCC2)ccc1OCC(=O)Nc1ccccc1Cl	-0.87	1	66*	-2	13	2
O=[N+]([O-])c1ccc(NCCNS(=O)(=O)c2ccccc2)c(C(F)(F)F)c1	0.089	-1	79*	0	-2	-9
NC(=O)c1ccc(NC(=O)COC(=O)C2CCN(S(=O)(=O)c3cccs3)CC2)cc1	nt	1	nt	0	nt	nt
O=C(Cc1ccccc1)NC1CCN(Cc2ccccc2)CC1	-0.35	-2	82*	-3	43	24
CCOc1nc(NCCc2ccc(OC)c(OC)c2)nc(NC(C)(C)CO)n1	-0.69	-1	53*	-1	2	57
COc1cccc(OC)c1OCCNC(C)(C)C	-0.52	-1	-3	-1	0	2
Cc1ccc(C)c(OCC(O)CN2CCCCC2C)c1 (stereo unspecified)	-1.3	-4	91*	-3	10	-6
O=[N+]([O-])c1ccc(/C=C/C2=NN(c3ccccc3)C(c3ccco3)C2)cc1 (stereo unspecified)	-5.5	nt	0	nt	nt	26
O=C(Nc1ccc2snnc2c1)N1CCSCC1	-0.035	1	17	-1	-5	-19
COc1ccc(NCc2nc3ccccc3n2CCOc2ccccc2)cc1	-1.7	3	87*	7	69*	43
COc1ccc(Cl)cc1NC(=O)CN(C)C(=O)c1cn2ccccc2n1	nt	0	nt	-3	nt	nt
COc1ccccc1C(=O)Nc1ccc(N2CCN(S(C)(=O)=O)CC2)cc1	-0.48	4	56*	-1	-3	-8
CCCN(Cc1nnc(-c2ccccc2Cl)o1)C(=O)c1cc2ccccc2o1	nt	3	nt	0	8	nt
COc1ccc(NC(C)=O)cc1S(=O)(=O)N1CC=C(c2ccccc2)CC1	nt	0	nt	-3	nt	nt
COc1ccc(/C=N/NC(=O)c2c(Br)cnn2C)c2ccccc12	nt	2	nt	0	1	nt
